This is one part of a sample in which hits are shown more often than they occur.
CHOP UPR activ: activators of apoptotic arm of unfolded protein response (CHOP). CHO-CHOP luciferase reporter, UPR activation, luminescence; percent of tunicamycin response over DMSO baseline. 330,000 tested, 0.34% active. activation, % at 10 µM;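 active = at 10 µM dose, activation of 40% or more, normalized to positive control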;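 note: 100% = tunicamycin at 10 µg/mL and 0% = DMSO alone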
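Material: CHO-CHOP cells, stable luciferase reporter of PERK-eIF2a-CHOP signalling; quantity: 500 reporter cells seeded per well; buffer or medium: F12 medium containing 10% fetal bovine serum; compound: one dose, 10 µM in 0.5% DMSO; incubation: 6 h compound treatment, 37 °C; measured by: Steady-Glo luciferase luminescence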
CHOP inh: blocks CHOP induction under ER stress. CHO-K1 CHOP-promoter luciferase, tunicamycin-induced, 15-18 h. inhibition, % at 10 µM. 220,000 tested, 3.8% active. AID 2732;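 active = compounds that reduced the stress-induced luciferase reporter signal by more than about 70% of percent inhibition, limit read from the data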;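 note: 0% = tunicamycin plus vehicle and 100% = wells without tunicamycin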
V-ATPase pH: alters yeast V-ATPase proton transport. S. cerevisiae, pHLuorin cytosolic pH fluorescence. response, % at 10 µM. 350,000 tested, 0.37% active. AID 504577; in the data active = response mostly above about 7.3%, no sharp cut-off; inactive = mostly below about 5.4%; note: actives read high
XBP1 UPR activ: adaptive UPR (XBP1) activation | 330,000 tested, 0.33% active | CHO-XBP1 luciferase reporter, IRE1-XBP1 UPR activation, luminescence; percent of tunicamycin response, DMSO as zero | activation, % at 20 µM;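 active = versus positive control, 20 µM dose yields 30% or more activation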;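 note: 100% = tunicamycin at 10 µg/mL and 0% = DMSO only wells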
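assay system = CHO-XBP1 luciferase reporter cells | amount = 1000 cells/well | buffer or medium = F12 plus 10% FBS | compound dosing = single point, 20 µM final compound, 1% DMSO | incubation = 16-18 h cell attachment at 37 °C, then 6 h compound exposure | detection = Steady-Glo luminescence read | controls = tunicamycin 10 µg/mL and vehicle-only wells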
Tb MetRS inh: blocks T. brucei methionyl-tRNA synthetase activity. inhibition, % at 11.9 µM. AID 624268. 360,000 tested, 0.4% active. purified T. brucei MetRS, ATP depletion, Kinase-Glo luminescence;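 active = inhibition above a per-plate cutoff of the control wells' mean inhibition plus 3 SD, cut at about 5.5% in these data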;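 note: 0% = DMSO wells median and 100% = median of wells with control inhibitor compound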
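Material – parasite MetRS enzyme · Medium – HEPES-MgCl2-KCl buffer plus DTT, spermine, BSA, pyrophosphatase · Reagent – ATP, methionine and E. coli bulk tRNA substrates · Times – 15 min enzyme-compound preincubation, 2 h reaction, 10 min detection, 25 °C · Measured by – luminescence of leftover ATP · Evaluation – percent inhibition relative to median high and low control wells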
CHOP confirm: confirmation of CHOP induction inhibitors; inhibition, % at 10 µM; CHO-CHOP promoter luciferase reporter, tunicamycin-induced, luminescence; 2,100 tested, 45% active; shares compounds with CHOP inh;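 active = mean of three repeat readings of reporter signal inhibition above a set limit, cut at about 70% in these data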;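 note: 0% = tunicamycin plus vehicle and 100% = wells lacking tunicamycin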
Active calls of the source: *; · = no result given.

SMILES	CHOP UPR activ	CHOP inh	V-ATPase pH	XBP1 UPR activ	Tb MetRS inh	CHOP confirm
O=C(CCC(=O)c1ccc(Br)cc1)Nc1cccc(C(F)(F)F)c1	-1	108*	5	-3	0	-4
CCOC(=O)c1c(C)sc2c1N(C(=O)CCl)c1cc(Cl)ccc1S2	14	·	-6	-7	-1	-24
C=CCn1c(CCc2cc(C(C)(C)C)c(O)c(C(C)(C)C)c2)n[nH]c1=S	-2	101*	0	3	0	86*
CCC1CCc2c(sc(NC(=O)c3ccoc3C)c2C(N)=O)C1 (stereo not drawn)	4	102*	2	4	0	102*
Cc1cc(Nc2ccccc2)nc(-c2ccccc2O)n1	3	96*	2	5	-1	100*
Cc1ccc2nc(NC(=O)C3CCN(S(=O)(=O)c4cccc5nsnc45)CC3)sc2c1	3	63	-2	-1	-1	·
c1ccc(Nc2nc3ccccc3n3nnnc23)cc1	8	-13	-2	6	0	·
O=C(OC(C(=O)Nc1cccc(C(F)(F)F)c1)c1ccccc1)C1CCCCC1 (stereo not drawn)	·	107*	0	·	0	33
CN(C)c1ccc(CC(=O)N2CCCC(c3cc(C(=O)Nc4ccc5c(c4)OCO5)no3)C2)cc1 (stereo not drawn)	·	·	·	·	0	·
O=C(NC(c1ccccc1)c1cc(Cl)c2cccnc2c1O)c1cccnc1 (stereo not drawn)	13	104*	·	4	·	104*
Cc1ccc(C(=O)N2CCC(C(=O)Nc3cccc([N+](=O)[O-])c3)CC2)cc1	2	·	2	-5	0	·
CCCOC(=O)C(C)n1cnc2scc(-c3ccc(C)cc3)c2c1=O (stereo not drawn)	-1	·	4	-1	-1	·
O=C(N/N=C/c1cccc(Cl)c1)c1c(O)c2c([nH]c1=O)CCCC2	4	98*	-2	1	-1	-7
CCCc1cc(-c2[nH]ncc2-c2ccc3c(c2)OCCCO3)c(O)cc1O	0	101*	-1	-1	0	9
CC(=O)c1cccc(NC(=O)c2cc(S(=O)(=O)N3CCCCC3)ccc2N2CCOCC2)c1	·	·	-1	·	0	·
COc1ccc(C(=O)NCC(=O)NCC(=O)OCc2ccc(Cl)cc2)cc1	2	·	-6	-3	-2	·
CCOc1ccc(C(C(=O)NC2CCCCC2)N(C(=O)c2ccco2)c2ccc(-n3cnnn3)c(C)c2)cc1 (stereo not drawn)	-1	-13	2	1	0	·
CC1NS(=O)(=O)c2cc([N+](=O)[O-])ccc21 (stereo not drawn)	·	·	·	·	-1	·
COc1ccc(-c2nc(NC(=O)Cn3ccc(C(F)(F)F)n3)sc2C)cc1	-2	103*	-1	-9	0	74*
COCCN(CC(=O)Nc1cc(Cl)ccc1-n1cncn1)Cc1nc2ccccc2c(=O)[nH]1	-2	·	-5	-1	-1	·
COc1cc(NS(=O)(=O)c2ccc(NC(=S)NC(=O)c3sc4ccccc4c3Cl)cc2)ncn1	·	100*	1	·	0	41
CCOC(=O)c1cc(S(=O)(=O)NCC2CCN(Cc3cccc(C)c3)CC2)cn1C	-2	·	-1	-4	-1	·
CCNc1nc(-c2sc(NC(=O)C(C)(C)C)nc2C)c(-n2cc(-c3ccccc3)nn2)s1	·	·	·	·	-2	·
CCCCCCN1C=CC(=C2C(=O)c3ccccc3C2=O)C=C1	-8	99*	-3	-14	2	102*
Cc1ccc(COc2ccc(Br)cc2/C=N/O)cc1	5	110*	2	3	0	104*
SMILES	CHOP UPR activ	CHOP inh	V-ATPase pH	XBP1 UPR activ	Tb MetRS inh	CHOP confirm
Oc1ccc(N=Nc2cccc(C(F)(F)F)c2)cc1C=Nc1ccc(N2CCOCC2)cc1	5	104*	-1	2	0	73*
CCSc1nc(-c2ccccc2)nc(C(Cl)Cl)n1	27	106*	1	25	0	84*
NC(=O)CC(NC(=O)Cc1cccc2ccccc12)c1ccc(NC2CCCCC2)c([N+](=O)[O-])c1 (stereo not drawn)	1	105*	-5	0	0	13
CC(C)S(=O)(=O)NC(=O)C1(C)CCN1C(=O)Cc1ccccc1 (stereo not drawn)	·	·	·	·	0	·
CCCCCCCC(=O)N/N=C/c1ccc(Br)cc1	0	97*	3	0	0	132*
c1ccc(Cn2nnc(CNc3ccccc3)c2-c2c(CNc3ccccc3)nnn2Cc2ccccc2)cc1	2	15	-1	-1	0	·
CCOC(=O)c1csc(-c2csc(CCNC(=O)c3ccccc3)n2)n1	·	·	1	·	0	·
COc1ccc(NS(=O)CCCc2ccccc2)cc1 (stereo not drawn)	·	·	·	·	-1	·
CN1/C(=C/C(=O)c2nc(S(C)(=O)=O)ncc2Cl)C(C)(C)c2ccccc21	-1	·	2	-10	0	117*
Cc1cc(/C=N/n2cnnc2)c(C)n1-c1ccc(OCc2ccc(Cl)cc2Cl)cc1	-3	108*	0	-6	1	114*
CCCCCCn1c(=O)c(C(=O)N/N=C/c2cccc(F)c2)c(O)c2ccccc21	14	105*	3	8	-1	100*
CCC(C)(C)NC(=O)C(c1cccn1C)N(C(=O)Cn1nnc2ccccc21)c1ccc(F)cc1 (stereo not drawn)	-1	96*	8	3	0	79*
Cc1cc2c(c(=O)n1Cc1ccc3c(c1)OCO3)C(c1cccnc1)C(C#N)=C(N)O2 (stereo not drawn)	0	27	1	-1	1	·
C=CC[C@]12C=C(OC)C(=O)C=C1O[C@@H](c1ccc3c(c1)OCO3)[C@H]2C	1	·	-3	-2	1	·
O=C(CCl)N1CCN2C(=O)c3ccccc3C12c1ccc(Cl)cc1 (stereo not drawn)	-1	105*	-1	-10	0	113*
O=C(/C=C/c1ccccc1)NC(=S)Nc1ccc(N2CCOCC2)c(Cl)c1	3	52	-2	-1	0	·
COc1cccc(-c2cccc(-c3nc(C(=O)NCCCN4CCOCC4)cc4c3[C@H](CCO)N(S(=O)C(C)(C)C)C4)c2)c1 (stereo partly drawn)	·	·	·	·	-1	·
COC(=O)CS(=O)(=O)c1nnc([C@H](Cc2ccccc2)NC(=O)OC(C)(C)C)o1	-10	111*	0	-11	0	94*
Cc1ccc2nc(-c3cc(-c4ccccc4)no3)cn2c1	-5	105*	-3	-9	-1	74*
CCCN(CCC)S(=O)(=O)c1ccc(NC(=O)Cc2cccs2)cc1	-1	61	-2	-2	0	·
NC(c1csc(Nc2ccc(C(=O)c3ccccc3)cc2)n1)c1ccccc1Cl (stereo not drawn)	·	·	·	·	0	·
CCc1ccc(Nc2cc(=O)n(C3CCCCC3)c(=O)[nH]2)cc1	0	105*	0	2	0	49
O=[N+]([O-])/C=C/c1cn(Cc2ccc(Cl)cc2)c2ccccc12	7	100*	4	1	1	-25
CSCCC(C(=O)Nc1c(C)cccc1C)n1c(COc2ccc(C)cc2)nc2ccccc21 (stereo not drawn)	·	·	·	·	0	·
O=C(Nc1ccc(Oc2c(F)c(F)c(F)c(F)c2F)cc1)OC1CCN2Cc3ccccc3N=C12 (stereo not drawn)	6	100*	0	9	0	125*
